Assay results published in the EternaBench riboswitch data.

System: MS2 coat protein
Test: apparent Kd, MS2 coat protein; higher = weaker binding; RNA-MaP array; FMN 200 µM where present
Summary of the method: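 Stalled E. coli RNA polymerase produced the designs on Illumina sequencing-chip clusters. SNAP-549-labelled MS2 coat protein was added from 0.7 or 1.5 nM, doubling to 3 µM, without and then with constant ligand, in 100 mM Tris-HCl pH 7.5, 80 mM KCl, 4 mM MgCl2, BSA, DTT, yeast tRNA and Tween-20. The apparent Kd is the median of filtered per-cluster fits of green signal normalised to red-channel RNA signal and control-cluster median Fmax.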

[1] = designed as: ON switch for flavin mononucleotide, no ligand
[2] = ligand present: flavin mononucleotide, designed as: ON switch for flavin mononucleotide
[3] = designed as: OFF switch for flavin mononucleotide, no ligand
[4] = ligand present: flavin mononucleotide, designed as: OFF switch for flavin mononucleotide

Sequence	apparent Kd [1] [nM]	apparent Kd [2] [nM]	apparent Kd [3] [nM]	apparent Kd [4] [nM]
AGCGAACAUGAGGAUCACCCAUGUGAAAAACAUAGAGGAUAUGUCGCAUGAGUGUAAAAGACAGAAGGCUAUCGCA	225	54.8	–	–
GUCUUGUCAGGAUAUCUUACAUAACAAUCGUAGUUACCAUUGGAGAAGGGACAUGAGGAUCACCCAUGUUAGCC	–	–	17.2	19.1
UGAAUGGUGAUAGGAUAUACAUGAGGAAUCCUCGUAGAAGGAUCACGACAUGAGGAUCACCCAUGUAGCCGUCCGUAGACGGCC	227	470	–	–
AGCUGUGGCCGAGGAUAUCUAAAACCUCAAAACGAAAUAUAAUCGAACAUGAGGAUCACCCAUGUAGAGAAGGCGGUCUCAGCA	–	–	270	514
AGUGUGUGGCAGGAUAUUCUGUUGGUUAGGACAGAAGAAGGGUCUACAUGAGGAUCACCCAUGUAAGCGGUUGA	–	–	251	428
CUAUUCCGAGGAUAUACAUGAGGAUCACCCAUGUCGGGCCUCCGCGUUUCGCGCCUCAGUAGAAGGCGGGUUUC	–	–	20.4	25.9
UAGAGCGCUUGAGGAUAUCGUUUUGUGAUGGUACUCAUGCCUGUUACAUGAGGAUCACCCAUGUACGAGAAGGCAGGCCGUUAG	–	–	58.1	30.5
AACAGUAGAGGAUAUACAUGAGGAUCACCCAUGUGAGAAUUACGUGGCGUACCACGAAGUAGAAGGCUACUGGA	–	–	61.3	302
UGAAAACAUGAGGAUCACCCAUGUCUAGGAGAUCGAGGAUAUGGGCCGGCACUAGGCGGGCCAGAAGGCGAAAAGU	60.8	26.6	–	–
AGUCUGAGAGGAUAUACAAGGGAAAAAAAAGUAAGAUCCCUACAUGAGGAUCACCCAUGUAGAAGGCUCUGACA	–	–	98	43.8
GCAACGCCUGACAUGAGGAUCACCCAUGUUAGAUUGUUAUGUCAGGAUAUUGUCGCGAAAUGUGAUGAGAAGGGAUAUGUUGCU	480	48.8	–	–
GAGUGCUGAGGAUAUACAUGAGGAUCACCCAUGUGCUUCAGCUAGGAGACUAGCAUUGGUAGAAGGUAGUACUC	–	–	11.7	15.4
AUAUAGCGAGGAUAUACAUGAGGAUCACCCAUGUGGUAGUAGAUACGGUAGAGCUAGUGUAGAAGGCGCUAUGA	–	–	463	160
CCACUCGGUGAGAAGGCGCCGGCGUCCGCGAGGCGAGGAUAUCACAUGAGGAUCACCCAUGUGGGCAUGAAGAUUGCCACUAGG	–	–	61.3	152
GUAGCAACAUGAGGAUCACCCAUGUAGGAUAUCGCUAUUGUAAUCAUGUUACAUGAUUACAAUAGCGAGAAGGACGUGAGCUAC	–	–	8.43	11.4
GUACGGAGGGAGAAGGGCUAGAAGGUCCAGCUUAUGUGUGUUGCAACAUGAGGAUCACCCAUGUAGCAGGAUAUCCCUUGUACA	–	–	12.5	36.9
GGAAAAUUGAUCCCUUUUUAUUACAUGAGGAUCACCCAUGUGCAGGAUAUCGAUUAUUAUAGUUUCGAGAAGGGCAAGAAUUGU	–	–	40.3	276
GGAUUACAUGAGGAUCACCCAUGUGAGGAUAUCGAUGUCCUCAAUAAAGUGCGGGACUCGAGAAGGCACUUGGA	–	–	63	83
GUAGCUAUCGGAGGAUAUUCCUUGCGGAAACGCACAUGAGGAUCACCCAUGUAAAUAAAUAAUUGGGAGAAGGCCGAUAGCUAC	45	14.9	–	–
UGGUACUAGGGAGGAUAUGGGAAGAUACAUGAGGAUCACCCAUGUUUAAGAAUGCCGAGAGUCAACUAGAAGGCCCUAGUACCU	180	20.3	–	–
AAAAAGGGAGGAUAUACAUGAGGAUCACCCAUGUAUCAGACGAAAAAGAGUCUGAAGUGUAGAAGGCCCAAAAA	–	–	18.3	27.4
UUACUCAUGUAAGGAUAUGCAGCCGAAGCGGCUGCAGAAGGUACUAUAAUACAUGAGGAUCACCCAUGUAAAAUAAAUAAAGUU	20.4	16.3	–	–
ACUGUUGAGUAGAAGGUACGAUAUUAGUUAUAGUAAGGAUAUACUAACAUGAGGAUCACCCAUGUAUAAAUGGAUAAAUAUUCU	9.91	11.5	–	–
CACUGUCAUGCAGGAUAUGCAUUGGAUUACAAUGCAGAAGGGCGAUUACAUGAGGAUCACCCAUGUGUAGACAGUGAAGAAGAG	165	12.7	–	–
UGCAUGCUAGGAUAUACGGGACAUUAGGGUUCGUUGUGUGGACAUGAGGAUCACCCAUGUAGAAGGAGCGUGCU	–	–	85.6	243
GUUAUGCGGCAGGAUAUCCAUCCGCGGUAUGAUGGAGAAGGGCCGACAUGAGGAUCACCCAUGUGCGUCCUAAG	–	–	55.6	198
AAUUCACAUGAGGAUCACCCAUGUCAGGAUAUGGUUUCACGUUUUUCUUUUCUUGAGGCCAGAAGGGACAGCUA	–	–	67.6	79.1
AUCAGCUCGUCAGGAUAUGCGUCACUGCUUCGGCAGUGUGGUAAGAUCACAUGAGGAUCACCCAUGUAGAAGGGACGAGCUGAU	–	–	9.91	75.2

Sequence	apparent Kd [1] [nM]	apparent Kd [2] [nM]	apparent Kd [3] [nM]	apparent Kd [4] [nM]
AGGUGACAUGAGGAUCACCCAUGUGAGGAUAUCUGGAUACUCUUUAUUUUAGAUAUCCAGAGAAGGCACACCCU	–	–	263	502
UAGAAGUCAGGAUAUCCUGCUCGUCACUUGCGUGAUGAGUAGGAGAAGGGACAUGAGGAUCACCCAUGUAAAGC	–	–	61.1	49.5
UUUUGGCAUGUAGGAUAUGGGUCCGAUUAGGAUUUAGAAGGACAUGAGGAUCACCCAUGUGCAUUUAAUUGGUCAUUACCUUUU	–	–	84.9	115
AUGCUAUUAGGAUAUACAUGAGGAUCACCCAUGUCGCUCGAUCGACGGCUAAGACUAUGUAGAAGGGAUUACGU	–	–	95.7	94.4
CAGGUAGACUGAGGAUAUACAAUAAGACCUAGUCUAUCUAGGUCCCUCACAUGAGGAUCACCCAUGUAGAAGGCAGUCUGCCUG	–	–	51.5	636
CUGGUUGUCGAGGAUAUGCACCAGCUCACUGACGCAGAAGGCGACACAUGAGGAUCACCCAUGUCAGUUCGCGU	–	–	16.9	18.9
UUAUGUCGCGUAGGAUAUCAUUAGAUUUGUAAUUUAAUUGUAAUUUCGAUAUGAGAAGGACGUACACAUGAGGAUCACCCAUGU	–	–	16.4	14.2
CGUCAUCAAGUGAGGAUAUCGUCAAAUCAAUCAGGCGAGAAGGCACAUGAGGAUCACCCAUGUCGACUCAUCAC	–	–	15.4	22.2
AUCAGCUCGUCAGGAUAUACAUCACUGCUUCGGCAGUGUAUCAUAACAACAUGAGGAUCACCCAUGUAGAAGGGACGAGCUGAU	–	–	23.8	34.7
UAAACACCCUCAUGUGCCUGAGGACAUGAGGAUCACCCAUGUGAGGAUAUAGCCAUUAAAUCUAACUAGAAGGUAUAGGAAAUC	–	–	651	190
UAUAUAUAGUAAGGAUAUGUAUUAAUUAUAUAAACAGAAGGUACUGACAUGAGGAUCACCCAUGUUUUAGUGUGGGCAUGUAGA	–	–	81.5	122
AAUGUUUUCAUAGGAUAUUGACAUUUAUUUAUUCAAGAAGGAUGAUUACAUGAGGAUCACCCAUGUUAAAAUGGAUUAACUAGU	–	–	54.4	162
UUUGCAUGACGAGGAUAUCAUUUAUUUCUUGAUUGAGAAGGCGUUCUUUUUACUACCUAACAUGAGGAUCACCCAUGUGACAGU	16.1	12.7	–	–
GAGAAGUCAGGAUAUGCAUGGCGGGACUUGCGUCGUGGCGUGCAGAAGGGACAUGAGGAUCACCCAUGUGGAGG	–	–	169	243
AAAACAUGAGGAUCACCCAUGUAAAGAUCGGUUAAUAGAGGUGAGGAUAUACGAAGUUAAAGCUGGUAGAAGGCACUGGGUACA	78.5	51.3	–	–
AAUAUAGAGCUGGACUCAAAAUAAACAUGAGGAUCACCCAUGUAGGAUAUCAGCACGAUAAGUGCUGAGAAGGACAUCCAGCUC	–	–	15.4	14.2
GGGCCAACAUGAGGAUCACCCAUGUAGGAUAUCGCUAUUGUAAUCAUGAAACAUGAUUACAAUAGCGAGAAGGACAUAUGCAAA	–	–	7	7.7
GUAGCUAUCGGAGGAUAUUCAUACCGGAAACGGACAUGAGGAUCACCCAUGUGCCGAAAGGCUUGGGAGAAGGCCGAUAGCUAC	297	18.5	–	–
CAGUACUGAGGAUAUACAUGAGGAUCACCCAUGUGUCCCGGCUAGGAAACUAGCAAAAGUAGAAGGCAGUACUG	–	–	24	516
UCUUAUUGCAAGGAUAUGCUAUUUAUUUUUUUUGCAGAAGGUGCAACAUGAGGAUCACCCAUGUUUCCGGGCAU	–	–	19.2	42.7
CGCGUAUGAGGAUAUGCAUAAAAGGGUGCACUGAGUCUGUGACAUGAGGAUCACCCAUGUAGAAGGCGUGCGCA	–	–	26.7	73.2
AAAGCAACAUGAGGAUCACCCAUGUAGGAUAUCGCUAUUGUAAUCAUGAAACAUGAUUACAAUAGCGAGAAGGACAUAUGGCCC	–	–	10.8	31.7
ACGGAACAUGAGGAUCACCCAUGUAUCUGAGAUAUGGUCUCACAGGAUAUUCAGAGUUGCCAAUCGGAGAAGGGUGACACCAGA	78.5	43.5	–	–
GCACUGGAUGUAGGAUAUCAGGACGAUAAGUCCUGAGAAGGACAUGAGGAUCACCCAUGUAAAAUCUCACCAGUGCAUAAUAUA	–	–	13.6	16.6
CCCAUCGCAUGAGGAUAUGGUCAGCUUUGCUGACCAGAAGGCAUGUCAAUAGACAUGAGGAUCACCCAUGUAGUUAAGAUGGGA	675	49.2	–	–
UUUUACUAGUAAGGAUAUACUAGCGAUUAGCUUGUAGAAGGUACAGUCUUAUGUAUAACAUGUUAACAUGAGGAUCACCCAUGU	62.1	34.5	–	–
AAAACAUGAGGAUCACCCAUGUUUAGAUCGGUCGAUAGAAGUGAGGAUAUACGAAGUUAAGGCUGGUAGAAGGCACUGGGUACA	39.8	33.3	–	–
